Assay results taken from ChEMBL document CHEMBL1142719 (J Med Chem, 2005).

Experiments:
[1] = target: T1, Adenosine receptor A2b (Homo sapiens) (UniProt P29275); experiment: Relative activation of human Adenosine A2B receptor at 10 uM treatment compared to 10 uM Cl-IB-MECA; format: functional
T1 sequence (whole entry): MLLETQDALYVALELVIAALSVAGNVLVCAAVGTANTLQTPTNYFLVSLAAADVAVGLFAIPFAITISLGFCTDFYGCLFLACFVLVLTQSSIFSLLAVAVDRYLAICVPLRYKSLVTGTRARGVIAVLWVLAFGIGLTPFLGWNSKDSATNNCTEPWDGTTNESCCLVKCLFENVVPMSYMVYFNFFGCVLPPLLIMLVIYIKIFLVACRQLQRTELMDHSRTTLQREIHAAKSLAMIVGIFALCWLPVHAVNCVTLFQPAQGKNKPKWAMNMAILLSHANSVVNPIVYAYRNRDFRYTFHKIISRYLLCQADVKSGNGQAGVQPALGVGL

Adenosine receptor A3 [2] = target: T2, Adenosine receptor A3 (Rattus norvegicus, UniProt P28647); experiment: Inhibition of [125I]AB-MECA binding to rat Adenosine A3 receptor expressed in CHO cells; format: cell-based
T2 sequence (P28647 whole entry): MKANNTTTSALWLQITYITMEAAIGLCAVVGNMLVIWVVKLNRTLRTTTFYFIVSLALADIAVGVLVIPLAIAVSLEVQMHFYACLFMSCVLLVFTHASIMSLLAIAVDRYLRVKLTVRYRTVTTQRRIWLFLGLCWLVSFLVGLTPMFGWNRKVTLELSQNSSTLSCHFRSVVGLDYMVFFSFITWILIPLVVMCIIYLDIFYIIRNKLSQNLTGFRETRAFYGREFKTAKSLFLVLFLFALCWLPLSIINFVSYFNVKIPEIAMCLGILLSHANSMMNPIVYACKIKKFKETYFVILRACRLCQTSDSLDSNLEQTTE

Adenosine receptor A1 = target: T3, Adenosine receptor A1 (Homo sapiens, UniProt P30542); experiment: Inhibition of [3H]R-PIA binding to human Adenosine A1 receptor expressed in CHO cells; format: cell-based
T3 sequence (P30542 whole entry): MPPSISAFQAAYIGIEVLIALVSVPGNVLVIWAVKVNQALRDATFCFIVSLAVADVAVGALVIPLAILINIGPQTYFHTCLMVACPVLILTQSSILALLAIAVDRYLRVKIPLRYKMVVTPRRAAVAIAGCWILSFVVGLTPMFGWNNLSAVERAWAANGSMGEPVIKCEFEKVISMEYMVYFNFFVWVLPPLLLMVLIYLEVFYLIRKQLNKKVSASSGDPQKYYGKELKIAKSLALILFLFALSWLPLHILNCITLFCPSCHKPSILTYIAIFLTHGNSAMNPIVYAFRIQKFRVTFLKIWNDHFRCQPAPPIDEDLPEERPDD

Adenosine receptor A3 [3] = target: T4, Adenosine receptor A3 (Homo sapiens, UniProt P0DMS8); experiment: Inhibition of [125I]-AB-MECA binding to human Adenosine A3 receptor expressed in CHO cells; format: cell-based
T4 sequence (P0DMS8 whole entry): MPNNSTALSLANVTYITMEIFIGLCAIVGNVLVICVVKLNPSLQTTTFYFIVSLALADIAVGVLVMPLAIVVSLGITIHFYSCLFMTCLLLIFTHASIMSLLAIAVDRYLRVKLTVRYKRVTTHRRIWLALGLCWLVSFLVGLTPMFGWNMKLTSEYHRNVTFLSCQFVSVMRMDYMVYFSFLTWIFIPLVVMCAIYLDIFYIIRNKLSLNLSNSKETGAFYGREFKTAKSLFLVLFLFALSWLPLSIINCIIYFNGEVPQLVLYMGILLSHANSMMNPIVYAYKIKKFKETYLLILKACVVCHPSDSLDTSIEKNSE

Adenosine receptor A2a [4] = target: T5, Adenosine receptor A2a (Homo sapiens, UniProt P29274); experiment: Displacement of [3H]-CGS- 21680 from human Adenosine A2A receptor expressed in CHO cells at 10 uM; format: cell-based
T5 sequence (P29274 whole entry): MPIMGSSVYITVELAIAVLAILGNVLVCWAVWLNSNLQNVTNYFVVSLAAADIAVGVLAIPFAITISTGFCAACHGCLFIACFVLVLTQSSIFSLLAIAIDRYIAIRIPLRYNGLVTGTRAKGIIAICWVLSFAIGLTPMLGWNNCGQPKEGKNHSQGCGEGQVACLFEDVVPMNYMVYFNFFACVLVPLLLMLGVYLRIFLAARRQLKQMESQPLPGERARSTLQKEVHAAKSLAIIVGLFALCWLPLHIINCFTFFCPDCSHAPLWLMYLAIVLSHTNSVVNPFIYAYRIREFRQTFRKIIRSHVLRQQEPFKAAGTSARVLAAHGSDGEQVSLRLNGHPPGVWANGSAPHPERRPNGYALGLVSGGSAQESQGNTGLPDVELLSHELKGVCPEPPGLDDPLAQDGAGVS
Outline: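 Human A2A receptor stably expressed in adherent CHO cells. Competition binding used [3H]CGS 21680 as the radioligand.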

Adenosine receptor A2a [5] = target: T5, Adenosine receptor A2a; experiment: Inhibition of [3H]-CGS- 21680 binding to human Adenosine A2A receptor expressed in CHO cells; format: cell-based
[6] = target: T6, Adenosine receptor A3 (Homo sapiens) (UniProt P0DMS8); experiment: Relative activation of human Adenosine A3 receptor expressed in CHO cells at 10 uM treatment compared to 10 uM Cl-IB-MECA; format: functional, cell-based
T6 sequence (whole entry): T4 sequence (P0DMS8 whole entry)

| Compound | Activation [1] | Ki (Adenosine receptor A3 [2]) | Ki (Adenosine receptor A1) | Ki (Adenosine receptor A3 [3]) | Displacement (Adenosine receptor A2a [4]) | Ki (Adenosine receptor A2a [5]) | Activation [6] | Inhibition (Adenosine receptor A1; cho) |
| --- | --- | --- | --- | --- | --- | --- | --- | --- |
| CNc1ncnc2c1ncn2[C@@H]1O[C@H](CO)[C@@H](O)[C@H]1O | 16% | 6400 nM | 6000 nM | 9.3 nM | 17% | – | – | – |
| CNC(=O)[C@]12C[C@@H]1[C@@H](n1cnc3c(NCc4cccc(F)c4)nc(Cl)nc31)[C@H](O)[C@@H]2O | 28% | – | – | – | – | 5100 nM | – | – |
| CNC(=O)[C@H]1O[C@@H](n2cnc3c(NCc4cccc(I)c4)ncnc32)[C@H](O)[C@@H]1O | 0% | – | – | – | – | – | – | – |
| CNC(=O)[C@@]12C[C@@H]1[C@@H](n1cnc3c(NCc4cccc(Cl)c4)nc(Cl)nc31)[C@H](O)[C@@H]2O | 38% | 1 nM | 260 nM | – | – | 2300 nM | – | – |
| CNC(=O)[C@]12C[C@@H]1[C@@H](n1cnc3c(NCc4cccc(Cl)c4)nc(I)nc31)[C@H](O)[C@@H]2O | – | – | – | – | 43% | – | – | – |
| OC[C@@]12C[C@@H]1[C@@H](n1cnc3c(NCc4cccc(I)c4)nc(Cl)nc31)[C@H](O)[C@@H]2O | – | – | 65 nM | 1.9 nM | – | 1600 nM | 3% | – |
| CNC(=O)[C@]12C[C@@H]1[C@@H](n1cnc3c(NC)nc(N)nc31)[C@H](O)[C@@H]2O | – | – | – | – | 17% | – | – | – |
| CNC(=O)[C@]12C[C@@H]1[C@@H](n1cnc3c(NCc4cccc(C)c4)nc(Cl)nc31)[C@H](O)[C@@H]2O | 46% | – | – | – | – | 3700 nM | – | – |
| CNC(=O)[C@@]12C[C@@H]1[C@@H](n1cnc3c(NCc4cccc(I)c4)ncnc31)[C@H](O)[C@@H]2O | – | – | – | – | – | – | 100% | – |
| CNC(=O)[C@]12C[C@@H]1[C@@H](n1cnc3c(NCc4cc(C#CCO)ccc4Cl)nc(Cl)nc31)[C@H](O)[C@@H]2O | 6% | – | – | 217 nM | 12% | – | 108% | 14% |
| COc1ccc(Cl)cc1CNc1ncnc2c1ncn2[C@@H]1O[C@H](CO)[C@@H](O)[C@H]1O | 57% | – | – | – | – | 400 nM | – | – |
| CNC(=O)[C@]12C[C@@H]1[C@@H](n1cnc3c(NC4CC4c4ccccc4)nc(Cl)nc31)[C@H](O)[C@@H]2O (stereo not given in full) | 48% | – | – | – | – | 4800 nM | – | – |
| CNC(=O)[C@]12C[C@@H]1[C@@H](n1cnc3c(NCc4ccc(N)c(I)c4)nc(Cl)nc31)[C@H](O)[C@@H]2O | – | – | – | – | – | 1100 nM | – | – |
| CNC(=O)[C@]12C[C@@H]1[C@@H](n1cnc3c(NCc4cc(Cl)ccc4OCC(N)=O)nc(Cl)nc31)[C@H](O)[C@@H]2O | – | – | – | – | – | 800 nM | – | – |
| OC[C@H]1O[C@@H](n2cnc3c(NCC(c4ccccc4)c4ccccc4)ncnc32)[C@H](O)[C@@H]1O | 70% | 540 nM | – | – | – | – | 0% | – |
| CNc1nc(N)nc2c1ncn2[C@@H]1O[C@H](CO)[C@@H](O)[C@H]1O | 11% | > 10000 nM | – | – | 15% | – | 98% | – |
| OC[C@H]1O[C@@H](n2cnc3c(NCc4cccc(I)c4)nc(Cl)nc32)[C@H](O)[C@@H]1O | 16% | – | 17 nM | – | – | – | 0% | – |
| Cc1ccccc1CNc1ncnc2c1ncn2[C@@H]1O[C@H](CO)[C@@H](O)[C@H]1O | – | 38 nM | – | – | – | – | 100% | – |
| CNC(=O)[C@]12C[C@@H]1[C@@H](n1cnc3c(NCc4ccccc4C)nc(Cl)nc31)[C@H](O)[C@@H]2O | 24% | – | – | – | – | 3800 nM | – | – |
| CNC(=O)[C@]12C[C@@H]1[C@@H](n1cnc3c(NCC(c4ccccc4)c4ccccc4)nc(Cl)nc31)[C@H](O)[C@@H]2O | 46% | 10 nM | 1300 nM | 0.69 nM | – | 1600 nM | 107% | – |

| Compound | Activation [1] | Ki (Adenosine receptor A3 [2]) | Ki (Adenosine receptor A1) | Ki (Adenosine receptor A3 [3]) | Displacement (Adenosine receptor A2a [4]) | Ki (Adenosine receptor A2a [5]) | Activation [6] | Inhibition (Adenosine receptor A1; cho) |
| --- | --- | --- | --- | --- | --- | --- | --- | --- |
| CNC(=O)[C@]12C[C@@H]1[C@@H](n1cnc3c(NCc4cccc(Cl)c4)nc(SC)nc31)[C@H](O)[C@@H]2O | – | – | 610 nM | 1.5 nM | 52% | – | 100% | – |
| OC[C@@]12C[C@@H]1[C@@H](n1cnc3c(NCc4cccc(I)c4)ncnc31)[C@H](O)[C@@H]2O | – | – | 35 nM | 9.2 nM | – | 860 nM | 13% | – |
| CNC(=O)[C@@]12C[C@@H]1[C@@H](n1cnc3c(NC)nc(Cl)nc31)[C@H](O)[C@@H]2O | – | – | – | – | 6% | – | 104% | – |
| CNC(=O)[C@]12C[C@@H]1[C@@H](n1cnc3c(NCc4ccc(N)cc4)nc(Cl)nc31)[C@H](O)[C@@H]2O | 22% | – | – | – | 28% | – | – | – |
| CNC(=O)[C@@]12C[C@@H]1[C@@H](n1cnc3c(NCc4cccc(I)c4)nc(Cl)nc31)[C@H](O)[C@@H]2O | – | – | – | – | – | – | 100% | – |
| OC[C@H]1O[C@@H](n2cnc3c(NC4CC4c4ccccc4)ncnc32)[C@H](O)[C@@H]1O (stereo not given in full) | 26% | 400 nM | – | – | – | 2500 nM | 101% | – |
| CNC(=O)[C@]12C[C@@H]1[C@@H](n1cnc3c(NCc4cccc(Br)c4)nc(Cl)nc31)[C@H](O)[C@@H]2O | 38% | 0.76 nM | 270 nM | 0.38 nM | – | 1300 nM | 100% | – |
| CNC(=O)[C@]12C[C@@H]1[C@@H](n1cnc3c(NCc4cc(OC)ccc4OC)nc(Cl)nc31)[C@H](O)[C@@H]2O | 0% | – | 1600 nM | 1.4 nM | 52% | – | 107% | – |
| OC[C@H]1O[C@@H](n2cnc3c(NCc4cccnc4)ncnc32)[C@H](O)[C@@H]1O | – | 290 nM | 42 nM | 4.5 nM | – | 2300 nM | 100% | – |
| OC[C@H]1O[C@@H](n2cnc3c(NCc4cccc(Cl)c4)ncnc32)[C@H](O)[C@@H]1O | – | 35 nM | – | 4.4 nM | – | – | 80% | – |
| OC[C@H]1O[C@@H](n2cnc3c(NCc4cccc(I)c4)ncnc32)[C@H](O)[C@@H]1O | 58% | – | 7.4 nM | – | – | – | 46% | – |
| CNC(=O)[C@]12C[C@@H]1[C@@H](n1cnc3c(NCc4cc(I)ccc4OC)nc(Cl)nc31)[C@H](O)[C@@H]2O | 46% | – | – | – | – | 430 nM | – | – |
| CNC(=O)C12C[C@@H]1[C@@H](n1cnc3c(NCc4cccnc4)nc(Cl)nc31)[C@H](O)[C@@H]2O (single isomer, unassigned) | 4% | – | – | – | 33% | – | – | – |
| CNC(=O)[C@]12C[C@@H]1[C@@H](n1cnc3c(NCc4cc(Cl)ccc4OCc4ccccc4)nc(Cl)nc31)[C@H](O)[C@@H]2O | 49% | 11 nM | 1200 nM | 5.2 nM | – | 850 nM | 110% | – |
| CNC(=O)[C@]12C[C@@H]1[C@@H](n1cnc3c(NCc4cc(I)ccc4Cl)nc(Cl)nc31)[C@H](O)[C@@H]2O | 58% | – | – | – | – | 480 nM | – | – |
| CNC(=O)[C@]12C[C@@H]1[C@@H](n1cnc3c(NCc4cccc(C#CCO)c4)nc(Cl)nc31)[C@H](O)[C@@H]2O | 28% | – | – | – | 56% | – | – | – |
| CNC(=O)[C@@]12C[C@@H]1[C@@H](n1cnc3c(NCc4cc(Cl)ccc4OC)nc(Cl)nc31)[C@H](O)[C@@H]2O | 37% | – | – | – | – | 1200 nM | – | – |
| CNC(=O)[C@]12C[C@@H]1[C@@H](n1cnc3c(NCc4cc(Cl)ccc4Cl)nc(Cl)nc31)[C@H](O)[C@@H]2O | 32% | – | – | – | – | 1300 nM | – | – |
| CNC(=O)[C@H]1O[C@@H](n2cnc3c(NCc4cccc(I)c4)nc(Cl)nc32)[C@H](O)[C@@H]1O | 0% | – | – | – | – | – | – | – |
